F508del corr – correctors of CFTR F508del function in bronchial epithelial cells; CFBE cells, YFP halide quenching; stimulated with forskolin plus potentiator P3; % fluorescence drop versus neutral controls; activity (quench increase), % at 7.58 µM; actives 0.36% (n = 350,000); AID 720511;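 active = mean added fluorescence quench of at least 8% versus neutral control, with both replicates also reaching 8%; inconclusive = only one of the mean or replicate conditions met; inactive = mean below 8% and not both replicates reaching 8%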;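 also: cells transiently co-express mutant CFTR-F508del with the halide-sensitive YFP; corrector assay measuring rescue of mutant channel to the surface after 24 h compound exposure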
ERAP1 inh – inhibitors of human ERAP1 aminopeptidase | Q9NZ08 | recombinant ERAP1, Leu-AMC fluorescence, 60 min | inhibition, % at 10.7 µM | actives 0.15% (n = 340,000) | AID 652197;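 active = mean replicate inhibition of at least 30%, or all replicates individually reaching that 30% level; inactive = mean below 30% and not every replicate reaching it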;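 also: 0% = neutral control wells and 100% = L-leucinethiol positive control wells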
DENV2 CPE rescue – DENV2-induced cell death inhibition; actives 1.7% (n = 350,000); DENV2-infected cells, cytopathic effect rescue, plate reader; CPE inhibition, % at 9.99 µM; AID 651640; in the data active = CPE inhibition above about 20%, passing the limit was not always enough; inconclusive = no clear call, values can overlap the other calls; tested in BHK-21 cells;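 also: 0% = median of neutral control wells and 100% = median of positive control wells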
FGF22 binding-1 – binders of recombinant human FGF22 by thermal shift; Q9HCT0; SYPRO orange fluorescence; percent of sucrose octasulfate shift, DMSO zero; activity (Tm shift, normalised), % at 9.99 µM; actives 1.5% (n = 340,000); AID 651658;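 active = mean Tm shift, scaled 0 neutral to 100 positive control, at about 1.3% or above, every replicate too, limit read from the data; inconclusive = no clear call, values can overlap the other calls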
E-selectin induc – induces E-selectin expression in human endothelial cells | HUVEC E-selectin immunofluorescence imaging; normalized: neutral wells 0, TNF-alpha wells 100 | activation, % at 7.58 µM | AID 686992 | P16581 | actives 0.37% (n = 260,000);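 active = mean E-selectin-positive cell signal at least 10% of the positive control, reached in at least 60% of replicates, without over 20% cell loss; inconclusive = no rule given, readout overlaps actives, possibly toxicity-flagged; inactive = the rest, including those meeting only one limit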
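Material: HUVEC primary endothelial cells; Amount: 3,000 cells per well; Dosing: single concentration; Medium: EGM-2 growth medium on 0.1% gelatin-coated wells; Read-out basis: percent E-selectin-positive cells; Signal: immunofluorescence imaging; Control set: TNF-alpha, DMSO.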
FGF22 binding-2 – FGF22 (human) binding in thermal shift; shares compounds with FGF22 binding-1; AID 720646; recombinant FGF22 thermal shift, SYPRO orange fluorescence; actives 2% (n = 1,000); thermal shift activity, °C (ΔTm) at 38 µM;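 active = fitted rise in melting shift crosses a set limit at or below the top valid dose tested; inconclusive = flat fit at mid-level activity, or a poor quality fit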
TSA no protein – shows thermal shift signal without protein, FGF22 counter-screen; AC50, µM (titrated, usually from 38 µM); shares compounds with FGF22 binding-1; actives 2% (n = 1,000); AID 743019; compound-only SYPRO orange thermal shift counter-screen, no protein;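 active = rising signal whose fitted curve reaches the 0.54 level within the top valid dose, showing a melting point, actives reach about 13 µM in these data; inactive = the rest, including activity in the opposite direction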; also: value is where the raw curve crosses a fixed level and not half-maximal
Starred values were filed as active, the others as inactive; i = inactive; ? = inconclusive; . = no result shown; [ ] = dose if it differs, or a comment. Hits are enriched below; roughly 3.7% of the tested compounds scored in any of these assays.

SMILES	F508del corr	ERAP1 inh	DENV2 CPE rescue	FGF22 binding-1	E-selectin induc	FGF22 binding-2	TSA no protein
O=C(N[C@H]1CCC(=O)N(CCSc2ccc(Br)cc2)CC1)OCc1ccccc1	1	-2	-2	0	0	.	.
CC(C)NC(=O)N1C[C@@H]2[C@H](c3ccccc31)[C@H](CO)N2C(=O)NC(C)C	-3	0	-7	0	0	.	.
CC1CC(CC(=O)NC(=S)Nc2ccccc2Cl)C(=O)O1 (stereo unspecified)	-3	-1	1	1.6*	.	0.091	i
CCc1ccc(NC(=O)COc2coc(CN3CCN(c4ccccc4)CC3)cc2=O)cc1	1	-1	?	2.6*	.	0.13	i
COc1ccc(/C=N/NC(=O)c2cc3cc(OC)c(OC)cc3[nH]2)cc1	.	-1	6	0	1	.	.
COc1cc(NS(=O)(=O)c2ccc(NS(=O)(=O)c3ccc(NC(C)=O)cc3)cc2)nc(OC)n1	-2	-4	1	1.4*	0	0.12	i
C[C@@H]1CN([C@H](C)CO)C(=O)c2cccc(NC(=O)C3CC3)c2O[C@@H]1CN(C)Cc1ccccc1	0	1	16	1	72*	.	.
O=C1O[C@@H](c2ccccc2)[C@@H](c2ccccc2)N2[C@@H](c3ccccc3OCCO)[C@]3(C(=O)Nc4ccc(C#CCCO)cc43)[C@@H](C(=O)N3CCCCCCC3)[C@H]12	-1	-1	10	0	.	.	.
O=C(N[C@@H]1CC[C@H](CC(=O)N2CCN(c3ccccc3)CC2)O[C@@H]1CO)c1ccccc1	-1	-3	1	1.9*	0	-0.057[42 µM]	i
C[C@@H]1CN([C@H](C)CO)C(=O)c2cccc(NC(=O)C3CCCCC3)c2O[C@@H]1CN(C)C(=O)Nc1ccc(F)cc1	0	0	-8	0	0	.	.
CCc1nnc(NC(=O)CN2C(=O)NC3(CC(C)CC(C)(C)C3)C2=O)s1 (stereo unspecified)	1	1	-2	1	0	.	.
Cc1noc(C)c1S(=O)(=O)Nc1ccc2c(c1)C(=O)N([C@H](C)CO)C[C@H](C)[C@H](CN(C)CC1CCCCC1)OCCCC[C@H](C)O2	2	-2	-4	-1	0	.	.
CN(C(=O)Cn1nnc2ccccc2c1=O)C1CCCCC1	0	-2	6	1.8*	0	0.092	i
O=[N+]([O-])c1ccc2nc(-c3ccc(Cl)cc3)[nH]c2c1	3	-4	12	1.8*	.	0.059	i
CCCNC(=O)N1[C@@H]2CN(C(=O)c3ccccc3)c3ccccc3[C@@H]2[C@@H]1CO	2	.	.	1.8*	1	0.23[42 µM]	i
O=C(CN1C(=O)NC2(CCOc3ccccc32)C1=O)Nc1ccc(Br)cc1F (stereo unspecified)	1	-2	4	1.7*	.	-0.34	i
Cc1noc(C)c1S(=O)(=O)N(C)C[C@H]1Oc2ccc(NC(=O)Nc3ccc(C(F)(F)F)cc3)cc2CC(=O)N([C@H](C)CO)C[C@H]1C	-1	.	1	0	0	.	.
CC(Sc1nc2ncc(Cl)cc2[nH]1)C(=O)Nc1ccc(C(N)=O)cc1 (stereo unspecified)	-5	-1	118*	.	.	.	.
COc1ccc(CCNC(=O)C(=O)c2c(C)[nH]c3ccccc23)cc1	0	0	-1	0	.	.	.
CCCCN(CCCC)C(=O)CN(C)S(=O)(=O)c1ccc2c(c1)n(C)c(=O)c(=O)n2C	0	0	16	0	.	.	.
Cc1cc(C(=O)O/N=C(\N)c2ccncc2)ccc1[N+](=O)[O-]	0	.	0	18*	4	0.21	i
Cc1nn(-c2ccccc2)c(Cl)c1/C=N/NC(=O)c1cccnc1	.	0	-4	17*	0	0.11	i
Cc1ccccc1NCC(=O)N/N=C\C=C\c1cccc([N+](=O)[O-])c1	1	3	-3	1.5*	0	-0.1	i
CCN(CC)S(=O)(=O)c1cccc2cccnc12	.	.	.	.	1	.	.
O=Cc1cc(N=Nc2cccc(C(=O)O)c2)ccc1O	1	3	?	2.0*	.	0.065	i
SMILES	F508del corr	ERAP1 inh	DENV2 CPE rescue	FGF22 binding-1	E-selectin induc	FGF22 binding-2	TSA no protein
O=C(C[C@H]1CC[C@H]2[C@@H](COC[C@H](O)CN2Cc2ccccc2)O1)NCCc1ccccc1	0	-2	13	1.6*	0	0.14	i
COc1ccccc1S(=O)(=O)N[C@H]1CC[C@@H](CC(=O)N2CCCCC2)O[C@H]1CO	-2	1	3	0	-1	.	.
CC1=Nc2cc(C(=O)NCCCN3CCN(C)CC3)ccc2Sc2ccc(C)cc21	-1	3	-1	0	.	.	.
COCCCNc1nc(-c2ccc(Cl)cc2)nc2ccccc12	2	1	?	0	1	.	.
Cn1cccc1/C=N/NC(=O)Cc1cccc2ccccc12	3	0	-5	2.1*	.	0.066	i
O=S(=O)(NCc1ccccn1)c1cc(Cl)ccc1Cl	-6	0	-12	0	.	.	.
CCN1C(=O)C(CC(=O)Nc2ccc(OC)cc2)N(CCc2ccc(OC)cc2)C1=S (stereo unspecified)	-2	-1	-3	1.6*	.	0.12	i
O=C(NNC(=O)C1CCN(S(=O)(=O)c2ccccc2C(F)(F)F)CC1)c1ccccc1O	1	3	-2	2.6*	.	-0.15	i
CCNc1c(NS(=O)(=O)c2ccc(Br)s2)c(=O)oc2ccccc12	-2	2	7	1.8*	.	0.043	i
O=C(C[C@H]1CC[C@@H]2[C@H](COC[C@H](O)CN2Cc2cc(F)ccc2F)O1)NCc1ccc(F)cc1	1	0	3	2.6*	0	0.16[42 µM]	i

Bioassay records (PubChem BioAssay)
